For assay [1], the system named is Botrytis cinerea. Description: Antifungal activity against Botryotinia fuckeliana infected in orange pixie tomato seedlings at 40 ppm relative to control. It is filed as functional. A digest of the protocol:
(§1)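 Orange Pixie tomato seedlings sprayed to run-off with test suspension, then inoculated next day with a Botryotinia fuckeliana spore suspension. Kept saturated at 20 °C for 48 h, then 1 more day at 24 °C in a growth chamber before rating. Rates in ppm. Expressed as percent control relative to untreated control plants.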

Assay [2] concerns Parastagonospora nodorum. Description: Antifungal activity against Stagonospora nodorum infected in wheat seedlings at 10 ppm relative to control. It is filed as functional. In short, it runs like this: (§2)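 Wheat seedlings, treated the day before, inoculated with a Stagonospora nodorum spore suspension. Held in a saturated atmosphere at 20 °C for 48 h, then 5 days in a growth chamber at 22 °C, then disease rated. Rates in ppm. Scored as percent control relative to untreated control plants.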

The subject of assay [3] is Parastagonospora nodorum. Description: Antifungal activity against Stagonospora nodorum infected in wheat seedlings at 40 ppm relative to control. Type of assay: functional. In short, it runs like this: as §2
In assay [4] the test system is Puccinia triticina. Description: Antifungal activity against Puccinia recondita f. sp. tritici infected in wheat seedlings at 40 ppm relative to control. It is filed as functional. A digest of the protocol: (§3)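 Test suspension sprayed to run-off on Stevens wheat seedlings. Next day inoculated with a Puccinia recondita f. sp. tritici spore suspension. Held 24 h in a saturated atmosphere at 20 °C, then 7 days in a 20 °C growth chamber before disease rating. Rates in ppm. Given as percent control versus untreated control plants.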

The subject of assay [5] is Puccinia triticina. Description: Antifungal activity against Puccinia recondita f. sp. tritici infected in wheat seedlings at 10 ppm relative to control. Type of assay: functional. In short, it runs like this: as §3
Assay [6] deals with Botrytis cinerea. Description: Antifungal activity against Botryotinia fuckeliana infected in orange pixie tomato seedlings at 200 ppm relative to control. It is filed as functional. A digest of the protocol:
as §1

The subject of assay [7] is Puccinia triticina. Description: Antifungal activity against Puccinia recondita f. sp. tritici infected in wheat seedlings at 200 ppm relative to control. It is filed as functional. A digest of the protocol:
as §3

Assay [8] has as its system Botrytis cinerea. Description: Antifungal activity against Botryotinia fuckeliana infected in orange pixie tomato seedlings at 10 ppm relative to control. Type of assay: functional. In short, it runs like this:
as §1

Assay [9] relates to Parastagonospora nodorum. Description: Antifungal activity against Stagonospora nodorum infected in wheat seedlings at 200 ppm relative to control. It is filed as functional. In short, it runs like this:
as §2

Assay [10] concerns Puccinia triticina. Description: Antifungal activity against Puccinia recondita f. sp. tritici infected in wheat seedlings at 2 ppm relative to control. Type of assay: functional. A digest of the protocol: as §3
The subject of assay [11] is Botrytis cinerea. Description: Antifungal activity against Botryotinia fuckeliana infected in orange pixie tomato seedlings at 2 ppm relative to control. Type of assay: functional. In short, it runs like this: as §1
Assay [12] deals with Parastagonospora nodorum. Description: Antifungal activity against Stagonospora nodorum infected in wheat seedlings at 2 ppm relative to control. It is filed as functional. A digest of the protocol:
as §2

A short description of assay [13]: Antiproliferative activity against human Rhabdomyosarcoma cells after 96 hrs by MTS assay. Type of assay: functional, cell-based. The conditions noted are these: Rhabdomyosarcoma cell. In short, it runs like this: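 Rhabdomyosarcoma cells (ATCC CCL-136) seeded at 10,000 cells/well and allowed to adhere 1–3 h. Medium then replaced with compound-containing medium over a concentration range. Grown 96 h at 37 °C, 5% CO2. Viable cells read by MTS/PMS formazan after 3–4 h at 37 °C, absorbance 490 nm. Data normalized to solvent-only wells; IC50 in nM.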
On the technique in general: Tetrazolium dyes change colour on reduction, which living cells bring about.

Structures are written as SMILES.

Consider `CC(=O)Nc1nc(Cl)c(-c2c(F)cccc2F)n(CC(C)C)c1=O`, for which the Activity in the assay with Botrytis cinerea [1] was 92%; in the assay with Parastagonospora nodorum [2] it was 0%; with Parastagonospora nodorum [3], 0%; in the assay with Puccinia triticina [4] it was 90%; in the assay on Puccinia triticina [5], 0%; in the assay on Botrytis cinerea [6], 99%. The values for the Activity in the assay on Puccinia triticina [7], in the assay with Botrytis cinerea [8] and with Parastagonospora nodorum [9] were 99%, 15% and 0%, respectively.
As for `CC(C)Cn1c(-c2c(F)cccc2F)c(Cl)nc(-c2cn(C)cn2)c1=O`, the Activity in the assay on Puccinia triticina [10] turned out to be 0%; in the assay on Botrytis cinerea [1] it was 99%; in the assay with Parastagonospora nodorum [2] it was 0%; in the assay with Parastagonospora nodorum [3], 67%; in the assay with Puccinia triticina [4], 97%; in the assay on Puccinia triticina [5], 0%. In addition, the Activity in the assay with Botrytis cinerea [6] stood at 100%; in the assay with Puccinia triticina [7] it was 99%; in the assay with Botrytis cinerea [8], 0%; in the assay with Botrytis cinerea [11], 0%; with Parastagonospora nodorum [9], 97%; in the assay with Parastagonospora nodorum [12] it was 0%.
For the compound `CC(C)Cn1c(-c2c(F)cccc2F)c(Cl)nc(-c2ccccn2)c1=O`, the Activity is 99% in the assay on Botrytis cinerea [1]; 0% in the assay on Parastagonospora nodorum [3]; 85% in the assay with Puccinia triticina [4]; 100% with Botrytis cinerea [6]; 99% with Puccinia triticina [7]; 99% in the assay on Parastagonospora nodorum [9].
Take `CCC(C)Cn1c(-c2c(F)cc(F)cc2F)c(Cl)nc(-n2cccn2)c1=O` (configuration not stated): the Activity amounted to 89% in the assay with Puccinia triticina [10]; 100% in the assay on Botrytis cinerea [1]; 98% with Parastagonospora nodorum [2]; 100% with Parastagonospora nodorum [3]; 100% in the assay on Puccinia triticina [4]; 100% with Puccinia triticina [5]. The Activity worked out at 100% in the assay with Botrytis cinerea [6]; 100% in the assay with Puccinia triticina [7]; 100% in the assay on Botrytis cinerea [8]; 100% in the assay with Botrytis cinerea [11]; 100% in the assay with Parastagonospora nodorum [9]; 0% in the assay on Parastagonospora nodorum [12].
In the case of `CC[C@H](C)Cn1c(-c2c(F)cccc2F)c(Cl)nc(-n2ccnc2)c1=O`, the Activity with Botrytis cinerea [1], in the assay on Parastagonospora nodorum [2], in the assay on Parastagonospora nodorum [3], in the assay with Puccinia triticina [4], in the assay on Puccinia triticina [5] and in the assay with Botrytis cinerea [6] was 0% each time. Also, the Activity in the assay with Puccinia triticina [7], with Botrytis cinerea [8] and in the assay with Parastagonospora nodorum [9] was 0% in each case.
`CC(C)Cn1c(-c2ccc(F)cc2Cl)c(Cl)nc(-n2cccn2)c1=O`: the Activity in the assay with Puccinia triticina [10] turned out to be 83%; with Botrytis cinerea [1] it was 100%; in the assay on Parastagonospora nodorum [2] it was 99%; in the assay with Parastagonospora nodorum [3], 100%; with Puccinia triticina [4] it was 100%; in the assay on Puccinia triticina [5] it was 100%. The Activity with Botrytis cinerea [6] is 100%; with Puccinia triticina [7], 100%; in the assay with Botrytis cinerea [8], 100%; with Botrytis cinerea [11], 100%; with Parastagonospora nodorum [9], 100%; with Parastagonospora nodorum [12], 0%.
Take `CC[C@H](C)Cn1c(-c2c(F)cccc2F)c(Cl)nc(C#N)c1=O`: the Activity came to 99% with Botrytis cinerea [1]; 0% with Parastagonospora nodorum [3]; 74% with Puccinia triticina [4]; 99% in the assay with Botrytis cinerea [6]; 96% in the assay with Puccinia triticina [7]; 0% in the assay with Parastagonospora nodorum [9].
Regarding `CC[C@H](C)Cn1c(-c2c(F)cccc2F)c(Cl)nc(-n2nc(C)cc2C)c1=O`, the Activity in the assay on Botrytis cinerea [1] is on record as 0%; in the assay on Parastagonospora nodorum [2], 0%; in the assay on Parastagonospora nodorum [3], 0%; with Puccinia triticina [4] it was 22%; in the assay with Puccinia triticina [5] it was 0%; with Botrytis cinerea [6] it was 0%. For the same compound, the Activity in the assay on Puccinia triticina [7] came out at 73%; in the assay with Botrytis cinerea [8], 0%; in the assay with Parastagonospora nodorum [9], 0%.
For `CC(C)Cn1c(C(C)(C)C)c(Cl)nc(-n2cccn2)c1=O`, the Activity with Botrytis cinerea [1], with Parastagonospora nodorum [3], with Puccinia triticina [4], with Botrytis cinerea [6], in the assay with Puccinia triticina [7] and in the assay on Parastagonospora nodorum [9] was 0% throughout.
By IC50 is commonly meant the concentration that inhibits the measured activity by half. Turning to `CC[C@H](C)Cn1c(-c2c(F)cc(OCCCN(C)C)cc2F)c(Cl)nc(-n2cccn2)c1=O`, the Activity in the assay with Puccinia triticina [10] stood at 0%; with Botrytis cinerea [1], 94%; with Parastagonospora nodorum [2], 0%; in the assay with Parastagonospora nodorum [3], 0%; in the assay with Puccinia triticina [4], 99%; in the assay on Puccinia triticina [5] it was 89%. Moreover, the Activity with Puccinia triticina [7] came to 100%; in the assay with Botrytis cinerea [8] it was 94%; in the assay with Botrytis cinerea [11], 0%; with Parastagonospora nodorum [9], 94%; in the assay with Parastagonospora nodorum [12], 0%. The compound also yielded a 50% inhibitory concentration (IC50) in assay [13] of 1.3 nM.
For `CC(C)Cn1c(C2CCCC2)c(Cl)nc(-n2cccn2)c1=O`, the Activity with Botrytis cinerea [1] turned out to be 99%; with Parastagonospora nodorum [3], 0%; in the assay with Puccinia triticina [4], 91%; in the assay on Botrytis cinerea [6] it was 100%; in the assay on Puccinia triticina [7], 100%; with Parastagonospora nodorum [9] it was 0%.
`CC(C)Cn1c(C(C)C)c(Cl)nc(-n2cccn2)c1=O`: the Activity with Botrytis cinerea [1] is 99%; with Parastagonospora nodorum [3] it was 0%; in the assay on Puccinia triticina [4], 18%; with Botrytis cinerea [6], 99%; with Puccinia triticina [7] it was 98%; in the assay on Parastagonospora nodorum [9], 0%.
For `CC[C@H](C)Cn1c(-c2c(F)cc(F)cc2F)c(Cl)nc(-n2cccn2)c1=O`, the Activity in the assay on Puccinia triticina [10] came to 99%; in the assay with Botrytis cinerea [1], 100%; with Parastagonospora nodorum [2], 99%; with Parastagonospora nodorum [3], 100%; with Puccinia triticina [4] it was 100%; in the assay on Puccinia triticina [5], 100%. The Activity in the assay with Botrytis cinerea [8] is given as 100%; with Botrytis cinerea [11], 100%; with Parastagonospora nodorum [12], 0%. Besides, the midpoint of inhibition in assay [13], the IC50, lay at 20 nM.
Regarding `CC[C@H](C)Cn1c(-c2c(F)cccc2F)c(Cl)nc(-n2cncn2)c1=O`, the Activity in the assay on Botrytis cinerea [1] was 100%; in the assay with Parastagonospora nodorum [3], 94%; in the assay on Puccinia triticina [4], 98%; in the assay with Botrytis cinerea [6], 100%; in the assay on Puccinia triticina [7], 98%; in the assay with Parastagonospora nodorum [9], 100%.
For the compound `CC(C)Cn1c(-c2c(F)cccc2F)c(Cl)nc(-c2nccn2C)c1=O`, the Activity in the assay with Botrytis cinerea [1], with Parastagonospora nodorum [2], in the assay with Parastagonospora nodorum [3], in the assay on Puccinia triticina [4], in the assay with Puccinia triticina [5] and with Botrytis cinerea [6] was 0% in each case. For the same compound, the Activity in the assay with Puccinia triticina [7], in the assay on Botrytis cinerea [8] and in the assay on Parastagonospora nodorum [9] was 0% in each case.
As for `CC(C)Cn1c(-c2c(F)cccc2F)c(Cl)nc(-c2cnccn2)c1=O`, the Activity in the assay with Botrytis cinerea [1] came to 98%; with Parastagonospora nodorum [2], 0%; in the assay with Parastagonospora nodorum [3], 0%; in the assay with Puccinia triticina [4], 89%; with Puccinia triticina [5], 0%; in the assay on Botrytis cinerea [6] it was 98%. Moreover, the figures for the Activity in the assay with Puccinia triticina [7], in the assay with Botrytis cinerea [8] and in the assay with Parastagonospora nodorum [9] were 99%, 83% and 98%, respectively.
Consider `O=c1c(-n2cccn2)nc(Cl)c(-c2c(F)cc(F)cc2F)n1C1CCCCC1`, for which the Activity amounted to 99% with Botrytis cinerea [1]; 73% with Parastagonospora nodorum [2]; 99% in the assay with Parastagonospora nodorum [3]; 97% in the assay with Puccinia triticina [4]; 89% with Puccinia triticina [5]; 99% in the assay with Botrytis cinerea [6]. Moreover, the Activity in the assay with Puccinia triticina [7] is listed as 99%; in the assay on Botrytis cinerea [8], 99%; in the assay with Parastagonospora nodorum [9], 100%.
`CC(C)Cn1c(-c2c(F)cccc2F)c(Br)nc(-n2cccn2)c1=O`: the Activity in the assay with Botrytis cinerea [1] is listed as 100%; in the assay on Parastagonospora nodorum [2], 86%; in the assay on Parastagonospora nodorum [3], 100%; in the assay on Puccinia triticina [4] it was 99%; with Puccinia triticina [5] it was 88%; in the assay on Botrytis cinerea [6], 100%. In addition, the results for the Activity in the assay on Puccinia triticina [7], in the assay with Botrytis cinerea [8] and in the assay on Parastagonospora nodorum [9] were 100%, 99% and 100%, respectively.
As for `CC[C@H](C)Cn1c(-c2c(F)cccc2F)c(Cl)nc(-n2ccnn2)c1=O`, the Activity in the assay on Botrytis cinerea [1] was determined as 81%; with Parastagonospora nodorum [2] it was 0%; in the assay on Parastagonospora nodorum [3], 0%; with Puccinia triticina [4], 67%; in the assay on Puccinia triticina [5], 67%; with Botrytis cinerea [6], 98%. Further, the Activity in the assay with Puccinia triticina [7] is reported as 73%; in the assay with Botrytis cinerea [8] it was 33%; with Parastagonospora nodorum [9] it was 73%.
As to `CC[C@H](C)Cn1c(-c2c(F)cccc2F)c(Cl)nc(-n2nccn2)c1=O`, the Activity in the assay on Botrytis cinerea [1] came out at 0%; in the assay on Parastagonospora nodorum [3], 0%; with Puccinia triticina [4], 19%; in the assay with Botrytis cinerea [6] it was 97%; with Puccinia triticina [7], 86%; in the assay on Parastagonospora nodorum [9] it was 0%.

Values taken from ChEMBL document CHEMBL3739347, “Tubulin modulating antifungal and antiproliferative pyrazinone derivatives” (Bioorg Med Chem, 2016).
